Test results from ChEMBL document CHEMBL2434886, “Development of 3,4-dihydroisoquinolin-1(2H)-one derivatives for the Positron Emission Tomography (PET) imaging of σ₂ receptors” (Eur J Med Chem, 2013).
pEC50, pKi: −log10 of the molar value.

Columns and labels:
[1] = Selectivity ratio of Ki for sigma 1 receptor in guinea pig brain membranes without cerebellum to Ki for sigma 2 receptor in Wistar Hannover rat liver membranes; assay type: cell membranes; conditions: Membrane
[2] = Displacement of [3H]-DTG from sigma 2 receptor in Wistar Hannover rat liver membranes; assay type: cell membranes, Membrane
[3] = biological target: Sigma non-opioid intracellular receptor 1 (Cavia porcellus, UniProt Q60492); assay: Displacement of (+)-[3H]-pentazocine from sigma 1 receptor in Dunkin guinea pig brain membranes without cerebellum; assay type: cell membranes, Membrane
[4] = biological target: ATP-dependent translocase ABCB1 (Homo sapiens, UniProt P08183); assay: Activity at human MDR1 expressed in MDCK cells assessed as Calcein-AM uptake after 30 mins by fluorescence assay; assay type: ADME, cell-based
How it was run: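 P-gp interaction measured with the Calcein-AM assay in MDCK-MDR1 cells, which overexpress P-gp.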

[5] = system: Caco-2; assay: Efflux ratio of apparent permeability from apical to basolateral side over basolateral to apical side in human Caco2 cells at 1 to 100 uM after 120 mins; assay type: ADME, cell-based; conditions: caco-2, 2 h
[6] = biological target: T1, Adrenergic receptor alpha-1 (Rattus norvegicus, UniProt P15823+P23944+P43140); assay: Displacement of [3H]-prazosin from alpha1 adrenoceptor in Wistar Hannover rat cerebral cortex membranes after 50 mins; assay type: cell membranes, Membrane
T1 sequence (P15823 whole entry): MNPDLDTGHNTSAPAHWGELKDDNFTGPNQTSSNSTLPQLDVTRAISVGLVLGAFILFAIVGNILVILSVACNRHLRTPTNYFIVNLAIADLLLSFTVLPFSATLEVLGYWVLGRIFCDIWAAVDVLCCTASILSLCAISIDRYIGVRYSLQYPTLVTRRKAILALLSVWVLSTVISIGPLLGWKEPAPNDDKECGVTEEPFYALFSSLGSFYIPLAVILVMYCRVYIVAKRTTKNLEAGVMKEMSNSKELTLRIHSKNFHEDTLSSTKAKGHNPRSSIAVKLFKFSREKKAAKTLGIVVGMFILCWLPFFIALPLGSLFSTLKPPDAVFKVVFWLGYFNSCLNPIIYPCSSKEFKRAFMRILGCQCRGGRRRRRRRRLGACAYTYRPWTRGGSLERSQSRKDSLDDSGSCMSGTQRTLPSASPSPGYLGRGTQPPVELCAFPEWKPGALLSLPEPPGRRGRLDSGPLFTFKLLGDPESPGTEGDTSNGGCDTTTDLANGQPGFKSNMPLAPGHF
T1 sequence (P23944 whole entry): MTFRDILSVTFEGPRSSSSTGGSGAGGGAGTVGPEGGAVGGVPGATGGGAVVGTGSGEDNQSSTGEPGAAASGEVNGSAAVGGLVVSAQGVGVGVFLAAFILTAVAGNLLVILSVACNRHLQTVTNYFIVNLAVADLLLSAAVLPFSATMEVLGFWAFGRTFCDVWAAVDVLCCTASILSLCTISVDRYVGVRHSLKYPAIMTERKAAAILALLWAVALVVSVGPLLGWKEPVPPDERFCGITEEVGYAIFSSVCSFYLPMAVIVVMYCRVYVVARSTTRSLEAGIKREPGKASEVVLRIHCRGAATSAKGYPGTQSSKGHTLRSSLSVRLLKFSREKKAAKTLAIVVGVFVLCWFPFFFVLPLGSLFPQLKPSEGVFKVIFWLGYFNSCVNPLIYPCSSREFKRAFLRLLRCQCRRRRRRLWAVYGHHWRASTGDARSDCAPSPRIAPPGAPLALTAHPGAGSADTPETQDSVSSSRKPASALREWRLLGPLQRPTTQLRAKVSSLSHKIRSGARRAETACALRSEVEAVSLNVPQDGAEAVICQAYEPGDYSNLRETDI
T1 sequence (P43140 whole entry): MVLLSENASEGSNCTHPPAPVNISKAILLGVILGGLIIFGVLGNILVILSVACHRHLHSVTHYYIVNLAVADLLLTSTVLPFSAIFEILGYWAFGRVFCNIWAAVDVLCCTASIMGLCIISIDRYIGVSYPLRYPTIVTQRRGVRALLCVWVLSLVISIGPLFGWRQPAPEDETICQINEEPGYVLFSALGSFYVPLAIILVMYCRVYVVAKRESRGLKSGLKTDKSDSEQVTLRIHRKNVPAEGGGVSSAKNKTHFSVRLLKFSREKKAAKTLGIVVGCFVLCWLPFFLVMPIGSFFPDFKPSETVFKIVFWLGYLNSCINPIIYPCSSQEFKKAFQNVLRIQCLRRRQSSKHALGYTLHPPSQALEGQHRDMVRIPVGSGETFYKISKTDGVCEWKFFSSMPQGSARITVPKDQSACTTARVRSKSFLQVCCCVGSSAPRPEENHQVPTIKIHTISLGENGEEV
How it was run: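 Rat cerebral cortex membranes ([…]) with 1 nM [3H]-prazosin in 50 mM Tris-HCl pH 7.4, 120 mM NaCl, 5 mM KCl, 5 mM CaCl2, 1 mM MgCl2, plus varied drug concentrations. Incubated 50 min at 25 °C, filtered on PEI-soaked GF/C. Nonspecific binding with 10 phentolamine.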

[7] = biological target: T2, 5-hydroxytryptamine receptor 1A (Homo sapiens, UniProt P08908); assay: Displacement of [3H]-8-OH-DPAT from human recombinant 5-HT1A receptor expressed in HEK293-EBNA cells after 120 mins; assay type: cell-based
T2 sequence (P08908 whole entry): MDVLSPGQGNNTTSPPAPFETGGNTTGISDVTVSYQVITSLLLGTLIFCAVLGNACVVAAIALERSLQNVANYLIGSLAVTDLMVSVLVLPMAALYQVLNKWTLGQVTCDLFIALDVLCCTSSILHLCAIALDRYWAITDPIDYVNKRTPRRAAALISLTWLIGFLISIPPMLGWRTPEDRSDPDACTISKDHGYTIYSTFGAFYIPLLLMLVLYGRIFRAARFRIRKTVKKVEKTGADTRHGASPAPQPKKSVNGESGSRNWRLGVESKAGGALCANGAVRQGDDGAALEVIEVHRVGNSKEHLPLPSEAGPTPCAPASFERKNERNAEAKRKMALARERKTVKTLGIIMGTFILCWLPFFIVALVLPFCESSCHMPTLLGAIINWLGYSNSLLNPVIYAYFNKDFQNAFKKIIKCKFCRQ
How it was run: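 HEK293-EBNA membranes ([…] protein) stably expressing human 5-HT1A, 1.0 nM [3H]-8-OH-DPAT, test compound 0.1 nM to 10 mM. Buffer 50 mM Tris-HCl pH 7.4, 5 mM MgSO4. Incubated 120 min at 37 °C, filtered on PEI-soaked GF/C. Nonspecific binding with 10 mM 5-HT.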

[8] = biological target: 5-hydroxytryptamine receptor 7 (Homo sapiens, UniProt P34969); assay: Displacement of [3H]-5-CT from human recombinant 5-HT7 receptor expressed in CHO-K1 cells after 120 mins; assay type: cell-based
[9] = system: Bone; assay: Drug uptake in bone of Wistar rat at 47 MBq, iv up to 90 mins by PET analysis; assay type: ADME, organism-based, Bone element; conditions: in vivo, 1.5 h
How it was run: (§1)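 Male Wistar rat under isoflurane given 47 MBq (0.8 nmol) [18F]-tracer via tail vein. Head scanned 0–90 min by list-mode PET, then CT. Blocking rat received 1 mg/kg haloperidol iv just before tracer (34 MBq). 2D-OSEM reconstruction with no attenuation correction. ROI analysis gives SUV (Bq/cm3 per injected Bq/g).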

[10] = system: Cerebellum; assay: Drug uptake in cerebellum of Wistar rat at 47 MBq, iv up to 90 mins by PET analysis in presence of haloperidol; assay type: ADME, organism-based; conditions: in vivo, 1.5 h
[11] = Drug uptake in olfactory of Wistar rat at 47 MBq, iv up to 90 mins by PET analysis in presence of haloperidol; assay type: ADME, organism-based; conditions: in vivo, 1.5 h
[12] = system: Cerebral cortex; assay: Drug uptake in cerebral cortex of Wistar rat at 47 MBq, iv up to 90 mins by PET analysis in presence of haloperidol; assay type: ADME, organism-based; conditions: in vivo, 1.5 h
[13] = system: Cerebellum; assay: Drug uptake in cerebellum of Wistar rat at 47 MBq, iv up to 90 mins by PET analysis; assay type: ADME, organism-based; conditions: in vivo, 1.5 h; how it was run: as §1
[14] = Drug uptake in olfactory of Wistar rat at 47 MBq, iv up to 90 mins by PET analysis; assay type: ADME, organism-based; conditions: in vivo, 1.5 h; how it was run: as §1
[15] = system: Cerebral cortex; assay: Drug uptake in cerebral cortex of Wistar rat at 47 MBq, iv up to 90 mins by PET analysis; assay type: ADME, organism-based; conditions: in vivo, 1.5 h; how it was run: as §1
[16] = system: Brain; assay: Drug uptake in Wistar rat brain slices after 45 mins by autoradiography in presence of 0.9 uM of unlabelled 2-(3-(6,7-Dimethoxy-3,4-dihydroisoquinolin-2(1H)-yl)propyl)-5-(2-fluoroethoxy)-3,4-dihydroisoquinolin-1(2H)-one; assay type: ADME, tissue-based
How it was run: (§2)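 Horizontal 20 µm cryosections of male Wistar rat brain, thawed 30 min, pre-incubated 10 min at 4 °C in 50 mM Tris-HCl pH 7.4. Incubated 45 min at rt with 9 nM [18F]-tracer in Tris-HCl/1% BSA (n = 4), alone or with blocker. Washed, air-dried, phosphor-imaged after 15 min exposure.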

[17] = system: Brain; assay: Drug uptake in Wistar rat brain slices after 45 mins by autoradiography in presence of 90 uM of haloperidol; assay type: ADME, tissue-based; how it was run: as §2
[18] = system: Cerebellum; assay: Drug uptake in Wistar rat cerebellum after 45 mins by autoradiography; assay type: ADME, tissue-based; how it was run: as §2
[19] = system: Cerebral cortex; assay: Drug uptake in Wistar rat cerebral cortex after 45 mins by autoradiography; assay type: ADME, tissue-based; how it was run: as §2
[20] = system: Hippocampus; assay: Drug uptake in Wistar rat hippocampus after 45 mins by autoradiography; assay type: ADME, tissue-based; how it was run: as §2

Sigma non-opioid intracellular receptor 1, sequence (Q60492 whole entry): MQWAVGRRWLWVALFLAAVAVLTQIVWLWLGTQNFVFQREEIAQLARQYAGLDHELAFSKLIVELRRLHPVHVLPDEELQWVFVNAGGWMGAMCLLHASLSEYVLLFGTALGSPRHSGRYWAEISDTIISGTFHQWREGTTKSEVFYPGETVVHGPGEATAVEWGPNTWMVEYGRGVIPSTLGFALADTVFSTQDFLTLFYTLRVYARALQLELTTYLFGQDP
ATP-dependent translocase ABCB1, sequence (P08183 whole entry): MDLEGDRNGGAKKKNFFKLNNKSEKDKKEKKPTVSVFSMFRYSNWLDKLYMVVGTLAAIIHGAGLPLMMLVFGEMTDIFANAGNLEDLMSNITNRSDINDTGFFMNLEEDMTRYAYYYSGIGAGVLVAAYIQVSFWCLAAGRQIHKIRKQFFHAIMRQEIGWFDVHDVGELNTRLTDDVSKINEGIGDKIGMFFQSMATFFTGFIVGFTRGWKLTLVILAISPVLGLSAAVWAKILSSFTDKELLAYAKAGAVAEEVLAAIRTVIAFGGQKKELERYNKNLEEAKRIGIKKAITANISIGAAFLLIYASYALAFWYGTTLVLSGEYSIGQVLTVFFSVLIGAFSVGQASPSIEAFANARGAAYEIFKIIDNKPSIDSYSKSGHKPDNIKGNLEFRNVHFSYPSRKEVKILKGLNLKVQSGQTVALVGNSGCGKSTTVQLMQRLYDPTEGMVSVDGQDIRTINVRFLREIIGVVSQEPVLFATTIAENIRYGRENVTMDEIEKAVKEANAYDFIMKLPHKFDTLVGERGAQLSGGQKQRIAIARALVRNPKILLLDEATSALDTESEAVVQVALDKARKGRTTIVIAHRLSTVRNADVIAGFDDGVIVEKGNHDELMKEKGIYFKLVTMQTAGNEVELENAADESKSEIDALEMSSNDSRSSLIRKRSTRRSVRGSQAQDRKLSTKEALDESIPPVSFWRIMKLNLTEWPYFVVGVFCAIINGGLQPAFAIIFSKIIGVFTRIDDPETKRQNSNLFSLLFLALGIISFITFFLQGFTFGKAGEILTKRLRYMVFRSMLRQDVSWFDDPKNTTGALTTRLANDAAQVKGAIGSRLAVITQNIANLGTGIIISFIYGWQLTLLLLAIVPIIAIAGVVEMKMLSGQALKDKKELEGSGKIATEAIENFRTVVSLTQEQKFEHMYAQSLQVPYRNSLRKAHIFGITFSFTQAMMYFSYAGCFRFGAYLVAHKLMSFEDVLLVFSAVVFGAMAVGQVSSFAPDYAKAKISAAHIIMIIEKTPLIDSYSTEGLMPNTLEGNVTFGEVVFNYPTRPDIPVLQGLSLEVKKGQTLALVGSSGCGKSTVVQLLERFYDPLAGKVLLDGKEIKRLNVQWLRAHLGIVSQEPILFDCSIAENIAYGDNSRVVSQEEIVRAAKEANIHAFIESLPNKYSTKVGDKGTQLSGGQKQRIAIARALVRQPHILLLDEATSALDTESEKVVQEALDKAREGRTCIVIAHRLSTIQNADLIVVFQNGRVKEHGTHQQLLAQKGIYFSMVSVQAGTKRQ
5-hydroxytryptamine receptor 7, sequence (P34969 whole entry): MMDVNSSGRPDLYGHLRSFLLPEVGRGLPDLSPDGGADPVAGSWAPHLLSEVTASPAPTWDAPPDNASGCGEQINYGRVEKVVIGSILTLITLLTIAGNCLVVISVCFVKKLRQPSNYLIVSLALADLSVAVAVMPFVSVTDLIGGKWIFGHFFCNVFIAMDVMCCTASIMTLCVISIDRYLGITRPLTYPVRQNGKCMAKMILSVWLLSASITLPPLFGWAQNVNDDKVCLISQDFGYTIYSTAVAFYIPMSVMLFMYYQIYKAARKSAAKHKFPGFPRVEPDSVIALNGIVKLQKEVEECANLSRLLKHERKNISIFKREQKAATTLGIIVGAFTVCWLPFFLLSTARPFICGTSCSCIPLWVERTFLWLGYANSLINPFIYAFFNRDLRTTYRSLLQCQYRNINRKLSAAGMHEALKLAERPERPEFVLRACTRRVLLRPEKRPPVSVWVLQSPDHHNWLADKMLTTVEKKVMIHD

Ratio Ki [1] | pKi [2] | pKi [3] | Compound | also measured
101 | 7.79 | 5.79 | COc1cc2c(cc1OC)CN(CCCN1CCc3cccc(OC)c3C1=O)CC2 | –
127 | 7.70 | 5.59 | COc1cc2c(cc1OC)CN(CCCN1CCc3cc(OC)c(OC)cc3C1=O)CC2 | –
70 | 8.24 | 6.40 | COc1ccc2c(c1)CCN(CCCN1CCc3cc(OC)c(OC)cc3C1)C2=O | –
574 | 8.37 | 5.61 | COc1cc2c(cc1OC)CN(CCCN1CCc3c(OC)cccc3C1=O)CC2 | –
– | – | – | COc1cc2c(cc1OC)CN(CC/C=C1\CCCc3c(OC)cccc31)CC2 | pEC50 [4]: 5.96
330 | 8.03 | 5.51 | COc1cc2c(cc1OC)CN(CCCN1CCc3c(OCCF)cccc3C1=O)CC2 | Ratio [5]: 2.58; pEC50 [4]: 5.30; Ki [6]: 764 nM; pKi [7]: < 6.00; pKi [8]: < 6.00
87 | 8.45 | 6.51 | COc1cc2c(cc1OC)CN(CCCN1CCc3cc(F)ccc3C1=O)CC2 | –
– | – | – | COc1cc2c(cc1OC)CN(CCCN1CCc3c(OCC[18F])cccc3C1=O)CC2 | Drug uptake [9]: Not Active; Drug uptake [10]: Not Active; Drug uptake [11]: Not Active; Drug uptake [12]: Not Active; Drug uptake [13]: Active; Drug uptake [14]: Active; Drug uptake [15]: Active; Drug uptake [16]: Not Active; Drug uptake [17]: Not Active; Drug uptake [18]: Active; Drug uptake [19]: Active; Drug uptake [20]: Active
